In ChEMBL document CHEMBL4689842, “EUbOPEN Chemogenomics Library wave 1” (2021):

Key:
Type in all cases: toxicity, cell-based
HEK-293T [1] = assay: Multiplex assay against HEK293T; details: human;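 as to Population Tubulin-Different-Phenotype (%): share of the cells with healthy nuclei that show this phenotype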
Procedure, shortened: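 Values for tubulin, mitochondrial-mass and membrane-permeability phenotypes are per cents of cells with healthy nuclei. These cells were identified by CellPathfinder machine-learning gating of live cells that had been stained at seeding with Hoechst33342, BioTracker Green Microtubule Cytoskeleton Dye, MitoTracker Red and Annexin V Alexa Fluor 680 and imaged on a CQ1 microscope at 37°C and 5% CO2 after compound addition. The gating first set Hoechst high-intensity objects apart from normal cells, then split normal cells into healthy, pyknosed or fragmented nuclei, and pyknosed cells into mitotic or apoptotic.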

HEK-293T [2] = assay: Incucyte cell viability with HEK293T; details: human, 10 µM, compound concentration 10 uM; also: filed as whole numbers so only -1 and 0 and 1 occur
Fibroblast = assay: Incucyte cell viability with human fibroblast; details: 10 µM, compound concentration 10 uM; also: filed as whole numbers so only -1 and 0 and 1 occur
[3] = 12 h, 1 µM, compound concentration 1 uM, replicate 1
[4] = 12 h, 1 µM, compound concentration 1 uM, replicate 2
[5] = 12 h, 10 µM, compound concentration 10 uM, replicate 1
[6] = 12 h, 10 µM, compound concentration 10 uM, replicate 2
[7] = 24 h, 1 µM, compound concentration 1 uM, replicate 1
[8] = 24 h, 1 µM, compound concentration 1 uM, replicate 2
[9] = 24 h, 10 µM, compound concentration 10 uM, replicate 1
[10] = 24 h, 10 µM, compound concentration 10 uM, replicate 2
[11] = 48 h, 1 µM, compound concentration 1 uM, replicate 1
[12] = 48 h, 1 µM, compound concentration 1 uM, replicate 2
[13] = 48 h, 10 µM, compound concentration 10 uM, replicate 1
[14] = 48 h, 10 µM, compound concentration 10 uM, replicate 2
[15] = 0 h, replicate number 1, timepoint 0 hours
[16] = 6 h, replicate number 1, timepoint 6 hours
[17] = 12 h, replicate number 1, timepoint 12 hours
[18] = 18 h, replicate number 1, timepoint 18 hours
[19] = 24 h, replicate number 1, timepoint 24 hours

O=C(O)c1ccc2cc(-c3ccc(O)c(C45CC6CC(CC(C6)C4)C5)c3)ccc2c1 [O-DEMETHYLATED ADAPALENE]
Population Apoptotic (%) (HEK-293T [1]; [3]): 35% | Population Fragmented Nuclei (%) (HEK-293T [1]; [3]): 6% | Population Healthy Nuclei (%) (HEK-293T [1]; [3]): 60% | Population Hoechst High Intensity Objects (%) (HEK-293T [1]; [3]): 5% | Population Membrane Permeable-Phenotype (%) (HEK-293T [1]; [3]): 1% | Population Mitochondria Different-Phenotype (%) (HEK-293T [1]; [3]): 70% | Population Mitotic Cells (%) (HEK-293T [1]; [3]): 64% | Population Normal (%) (HEK-293T [1]; [3]): 94% | Population Pyknosed Nuclei (%) (HEK-293T [1]; [3]): 33% | Population Tubulin-Different-Phenotype (%) (HEK-293T [1]; [3]): 30% | Total Cell Count (HEK-293T [1]; [3]): 320 | Population Apoptotic (%) (HEK-293T [1]; [4]): 12% | Population Fragmented Nuclei (%) (HEK-293T [1]; [4]): 2% | Population Healthy Nuclei (%) (HEK-293T [1]; [4]): 57% | Population Hoechst High Intensity Objects (%) (HEK-293T [1]; [4]): 4% | Population Membrane Permeable-Phenotype (%) (HEK-293T [1]; [4]): 8% | Population Mitochondria Different-Phenotype (%) (HEK-293T [1]; [4]): 15% | Population Mitotic Cells (%) (HEK-293T [1]; [4]): 87% | Population Normal (%) (HEK-293T [1]; [4]): 95% | Population Pyknosed Nuclei (%) (HEK-293T [1]; [4]): 40% | Population Tubulin-Different-Phenotype (%) (HEK-293T [1]; [4]): 17% | Total Cell Count (HEK-293T [1]; [4]): 214 | Population Apoptotic (%) (HEK-293T [1]; [5]): 53% | Population Fragmented Nuclei (%) (HEK-293T [1]; [5]): 21% | Population Healthy Nuclei (%) (HEK-293T [1]; [5]): 33% | Population Hoechst High Intensity Objects (%) (HEK-293T [1]; [5]): 15% | Population Mitochondria Different-Phenotype (%) (HEK-293T [1]; [5]): 52% | Population Mitotic Cells (%) (HEK-293T [1]; [5]): 46% | Population Normal (%) (HEK-293T [1]; [5]): 84% | Population Pyknosed Nuclei (%) (HEK-293T [1]; [5]): 45% | Population Tubulin-Different-Phenotype (%) (HEK-293T [1]; [5]): 14% | Total Cell Count (HEK-293T [1]; [5]): 204 | Population Apoptotic (%) (HEK-293T [1]; [6]): 14% | Population Fragmented Nuclei (%) (HEK-293T [1]; [6]): 8% | Population Healthy Nuclei (%) (HEK-293T [1]; [6]): 43% | Population Hoechst High Intensity Objects (%) (HEK-293T [1]; [6]): 5% | Population Membrane Permeable-Phenotype (%) (HEK-293T [1]; [6]): 3% | Population Mitochondria Different-Phenotype (%) (HEK-293T [1]; [6]): 6% | Population Mitotic Cells (%) (HEK-293T [1]; [6]): 85% | Population Normal (%) (HEK-293T [1]; [6]): 94% | Population Pyknosed Nuclei (%) (HEK-293T [1]; [6]): 47% | Population Tubulin-Different-Phenotype (%) (HEK-293T [1]; [6]): 11% | Total Cell Count (HEK-293T [1]; [6]): 228 | Population Apoptotic (%) (HEK-293T [1]; [7]): 37% | Population Fragmented Nuclei (%) (HEK-293T [1]; [7]): 5% | Population Hoechst High Intensity Objects (%) (HEK-293T [1]; [7]): 5% | Population Membrane Permeable-Phenotype (%) (HEK-293T [1]; [7]): 6% | Population Mitochondria Different-Phenotype (%) (HEK-293T [1]; [7]): 44% | Population Mitotic Cells (%) (HEK-293T [1]; [7]): 62% | Population Normal (%) (HEK-293T [1]; [7]): 94% | Population Pyknosed Nuclei (%) (HEK-293T [1]; [7]): 19% | Population Tubulin-Different-Phenotype (%) (HEK-293T [1]; [7]): 24% | Total Cell Count (HEK-293T [1]; [7]): 354 | Population Apoptotic (%) (HEK-293T [1]; [8]): 13% | Population Fragmented Nuclei (%) (HEK-293T [1]; [8]): 6% | Population Healthy Nuclei (%) (HEK-293T [1]; [8]): 75% | Population Hoechst High Intensity Objects (%) (HEK-293T [1]; [8]): 1% | Population Membrane Permeable-Phenotype (%) (HEK-293T [1]; [8]): 13% | Population Mitochondria Different-Phenotype (%) (HEK-293T [1]; [8]): 14% | Population Mitotic Cells (%) (HEK-293T [1]; [8]): 86% | Population Normal (%) (HEK-293T [1]; [8]): 98% | Population Pyknosed Nuclei (%) (HEK-293T [1]; [8]): 18% | Population Tubulin-Different-Phenotype (%) (HEK-293T [1]; [8]): 26% | Total Cell Count (HEK-293T [1]; [8]): 257 | Population Apoptotic (%) (HEK-293T [1]; [9]): 52% | Population Fragmented Nuclei (%) (HEK-293T [1]; [9]): 16% | Population Healthy Nuclei (%) (HEK-293T [1]; [9]): 43% | Population Hoechst High Intensity Objects (%) (HEK-293T [1]; [9]): 20% | Population Membrane Permeable-Phenotype (%) (HEK-293T [1]; [9]): 1% | Population Mitochondria Different-Phenotype (%) (HEK-293T [1]; [9]): 34% | Population Mitotic Cells (%) (HEK-293T [1]; [9]): 47% | Population Normal (%) (HEK-293T [1]; [9]): 79% | Population Pyknosed Nuclei (%) (HEK-293T [1]; [9]): 40% | Population Tubulin-Different-Phenotype (%) (HEK-293T [1]; [9]): 14% | Total Cell Count (HEK-293T [1]; [9]): 218 | Population Apoptotic (%) (HEK-293T [1]; [10]): 25% | Population Fragmented Nuclei (%) (HEK-293T [1]; [10]): 11% | Population Healthy Nuclei (%) (HEK-293T [1]; [10]): 50% | Population Hoechst High Intensity Objects (%) (HEK-293T [1]; [10]): 11% | Population Membrane Permeable-Phenotype (%) (HEK-293T [1]; [10]): 4% | Population Mitochondria Different-Phenotype (%) (HEK-293T [1]; [10]): 17% | Population Mitotic Cells (%) (HEK-293T [1]; [10]): 75% | Population Normal (%) (HEK-293T [1]; [10]): 88% | Population Pyknosed Nuclei (%) (HEK-293T [1]; [10]): 38% | Population Tubulin-Different-Phenotype (%) (HEK-293T [1]; [10]): 16% | Total Cell Count (HEK-293T [1]; [10]): 234 | Population Apoptotic (%) (HEK-293T [1]; [11]): 26% | Population Fragmented Nuclei (%) (HEK-293T [1]; [11]): 10% | Population Hoechst High Intensity Objects (%) (HEK-293T [1]; [11]): 6% | Population Membrane Permeable-Phenotype (%) (HEK-293T [1]; [11]): 2% | Population Mitochondria Different-Phenotype (%) (HEK-293T [1]; [11]): 13% | Population Mitotic Cells (%) (HEK-293T [1]; [11]): 73% | Population Normal (%) (HEK-293T [1]; [11]): 93% | Population Tubulin-Different-Phenotype (%) (HEK-293T [1]; [11]): 10% | Total Cell Count (HEK-293T [1]; [11]): 565 | Population Apoptotic (%) (HEK-293T [1]; [12]): 15% | Population Fragmented Nuclei (%) (HEK-293T [1]; [12]): 9% | Population Healthy Nuclei (%) (HEK-293T [1]; [12]): 80% | Population Hoechst High Intensity Objects (%) (HEK-293T [1]; [12]): 2% | Population Membrane Permeable-Phenotype (%) (HEK-293T [1]; [12]): 11% | Population Mitochondria Different-Phenotype (%) (HEK-293T [1]; [12]): 1% | Population Mitotic Cells (%) (HEK-293T [1]; [12]): 84% | Population Normal (%) (HEK-293T [1]; [12]): 97% | Population Pyknosed Nuclei (%) (HEK-293T [1]; [12]): 9% | Population Tubulin-Different-Phenotype (%) (HEK-293T [1]; [12]): 19% | Total Cell Count (HEK-293T [1]; [12]): 390 | Population Apoptotic (%) (HEK-293T [1]; [13]): 51% | Population Fragmented Nuclei (%) (HEK-293T [1]; [13]): 21% | Population Healthy Nuclei (%) (HEK-293T [1]; [13]): 30% | Population Hoechst High Intensity Objects (%) (HEK-293T [1]; [13]): 19% | Population Membrane Permeable-Phenotype (%) (HEK-293T [1]; [13]): 1% | Population Mitochondria Different-Phenotype (%) (HEK-293T [1]; [13]): 22% | Population Mitotic Cells (%) (HEK-293T [1]; [13]): 48% | Population Normal (%) (HEK-293T [1]; [13]): 80% | Population Pyknosed Nuclei (%) (HEK-293T [1]; [13]): 48% | Population Tubulin-Different-Phenotype (%) (HEK-293T [1]; [13]): 16% | Total Cell Count (HEK-293T [1]; [13]): 217 | Population Apoptotic (%) (HEK-293T [1]; [14]): 32% | Population Fragmented Nuclei (%) (HEK-293T [1]; [14]): 12% | Population Healthy Nuclei (%) (HEK-293T [1]; [14]): 33% | Population Hoechst High Intensity Objects (%) (HEK-293T [1]; [14]): 9% | Population Mitochondria Different-Phenotype (%) (HEK-293T [1]; [14]): 2% | Population Mitotic Cells (%) (HEK-293T [1]; [14]): 67% | Population Normal (%) (HEK-293T [1]; [14]): 90% | Population Pyknosed Nuclei (%) (HEK-293T [1]; [14]): 53% | Population Tubulin-Different-Phenotype (%) (HEK-293T [1]; [14]): 10% | Total Cell Count (HEK-293T [1]; [14]): 243 | Growth Rate (HEK-293T [2]; [15]): 1 | Growth Rate (HEK-293T [2]; 0 h, replicate number 2, timepoint 0 hours): 0 | Growth Rate (HEK-293T [2]; [16]): 0 | Growth Rate (HEK-293T [2]; [17]): 0 | Growth Rate (HEK-293T [2]; [18]): 0 | Growth Rate (HEK-293T [2]; [19]): 0 | Growth Rate (Fibroblast; [15]): 0 | Growth Rate (Fibroblast; [16]): 0 | Growth Rate (Fibroblast; [17]): 0 | Growth Rate (Fibroblast; 12 h, replicate number 2, timepoint 12 hours): 1 | Growth Rate (Fibroblast; [18]): 0 | Growth Rate (Fibroblast; [19]): 0
